Published values gathered from unrelated publications.
Target: Casein kinase I isoform gamma-1 (CSNK1G1, Homo sapiens, UniProt Q9HCP0)

C#Cc1n[nH]c2c(-c3cn([C@@H](C)c4ccccc4)c(=O)[nH]c3=O)cc(F)cc12 — inhibition (enzyme activity; inhibitor; 0.1 µM): 6.6%
Cn1cncc1[C@@](O)(COc1ccc(C#N)cc1-c1ccc(OC(F)(F)F)cc1)c1ccc(C#N)cc1 — remaining binding (cell-free assay; competition with immobilised ligand; 1 µM): 91%
Cc1nn(C)cc1-c1nc2c(N3CCN(Cc4ccc(Cl)cc4)CC3)c(Cl)cnc2[nH]1 — remaining binding (binding; competition with immobilised ligand; 1 µM): 100%
Nc1ncc(-c2nc(N3CCOCC3)nc(N3CCOCC3)n2)c(C(F)F)n1 — remaining binding (binding; competition with immobilised ligand; 10 µM): 79%
COc1ncccc1-c1cnn2ccc(N3CCN(C(=O)OC(C)C)CC3)nc12 — remaining binding (binding; competition with immobilised ligand; 1 µM): 77%
COc1cc(Nc2ncc(F)c(Nc3ccc4c(n3)NC(=O)C(C)(C)O4)n2)cc(OC)c1OC — inhibition (binding; competition with immobilised ligand; 10 µM): 0%
O=c1[nH]c2ccccc2n1C1CCN(Cc2ccc(-c3[nH]c4cc5ncnc5cc4nc3-c3ccccc3)cc2)CC1 — remaining signal (cell-free assay; 0.5 µM): 99.3%
N#CC1(c2ccccn2)CCN(Cc2cc(C(=O)O)c(=O)n3ccccc23)CC1 — remaining binding (cell-free assay; competition with immobilised ligand; 1 µM): 100%
Cn1cc(-c2cccc(N3CCc4c(sc5c4CC(C)(C)C5)C3=O)c2CO)cc(Nc2ccncn2)c1=O — inhibition (enzyme activity; inhibitor; 1 µM): 5%
C#Cc1n[nH]c2c(-c3cn(C(C)c4ccccn4)c(=O)[nH]c3=O)cc(F)cc12 (stereo not drawn) — inhibition (enzyme activity; inhibitor; 1 µM): 5.4%
Cn1cc(-c2cc(F)cc(N3CCn4c(cc5c4CCCC5)C3=O)c2CO)cc(Nc2ccc(N3CCN(C4COC4)CC3)cn2)c1=O — inhibition (enzyme activity; inhibitor; 0.1 µM): 1%
CC(C)(C)c1cc(C=C(C#N)C#N)cc(Br)c1O — remaining activity (enzyme activity; inhibitor; 0.5 µM): 106%
